{"source": "paper PMC2788794", "about": "(Chemistry & biology, 2009)", "key": {"αIIbβ3 CHO K1 cells [1]": {"test_system": "αIIbβ3 CHO K1 cells", "experiment": "Cell adhesion inhibition assay with soluble peptides", "type": "cell-based", "conditions": "soluble peptide 1 pM to 100 µM; 0.5% GRGDSC monolayer; 300 µM cRGDFG"}, "platelets [2]": {"test_system": "platelets", "conditions": "cited from earlier work; for inhibition of Fbg binding to platelets: ref Bennett et al., 1988"}, "platelets [3]": {"test_system": "platelets", "conditions": "ref Bennett et al., 1988; cited from earlier work"}, "αIIbβ3 CHO K1 cells [4]": {"test_system": "αIIbβ3 CHO K1 cells", "experiment": "Adhesion of transfected cells to GRGDSC monolayer in presence of inhibitors", "type": "cell-based", "conditions": "0.5% GRGDSC SAM"}, "αIIbβ3": {"test_system": "αIIbβ3", "conditions": "platelets; ref Bennett et al., 1988; cited from earlier work"}, "CHO K1 cells": {"test_system": "CHO K1 cells", "experiment": "Block of cell attachment to GRGDSC monolayer by cRGDFG", "type": "cell-based", "conditions": "cRGDFG 300 µM; 0.5% GRGDSC SAM", "in_short": "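Untransfected CHO K1 cells (F12K, 10% FBS, 37 °C, 5% CO2) were seeded on 0.5% GRGDSC SAMs, with or without cRGDFG 300 µM. The GRGDSC surface was made by coupling cysteine-terminated peptide (1 mM, 37 °C, 1 h) to a maleimide-presenting monolayer with tri(ethylene glycol) background. Adherent cells were scored by optical microscopy.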"}, "αvβ3": {"test_system": "αvβ3", "conditions": "ref Haubner et al., 1996; cited from earlier work"}, "αIIbβ3 CHO K1 cells [5]": {"test_system": "αIIbβ3 CHO K1 cells", "experiment": "Cell adhesion assay on self-assembled monolayers presenting immobilized peptides", "type": "cell-based", "conditions": "Fbg adsorbed on dodecanethiol (hydrophobic) monolayer; 300 µM cRGDFG"}}, "data": [{"molecule": "AGDV", "values": [{"measurement": "block of cell attachment by soluble peptide to a monolayer presenting GRGDS", "setting": "αIIbβ3 CHO K1 cells [1]", "value": "blocked cell attachment"}, {"measurement": "inhibition of Fbg binding to activated platelets", "setting": "platelets [2]; soluble peptide competing with radiolabeled Fbg, ref Plow et al., 1985", "value": "failure of an AGDV peptide to inhibit Fbg binding"}]}, {"molecule": "LGGAKQAGDV", "values": [{"measurement": "inhibition of binding of A2A9 to platelets", "setting": "platelets [3]", "value": "could inhibit the binding of A2A9"}, {"measurement": "inhibition of Fbg binding to platelets", "setting": "platelets [2]", "value": "inhibited Fbg binding to platelets with an affinity comparable to that of RGDS"}]}, {"molecule": "PAC-1", "values": [{"measurement": "effect on adhesion of αIIbβ3 CHO K1 cells to a monolayer presenting GRGDSC", "setting": "αIIbβ3 CHO K1 cells [4]; PAC-1 antibody together with cRGDFG 300 µM", "value": "prevented cell adhesion"}]}, {"molecule": "RGDS", "values": [{"measurement": "inhibition of PAC-1 binding", "setting": "αIIbβ3", "value": "blocked the binding of both PAC-1 and Fbg to platelets with equal potency"}, {"measurement": "inhibition of Fbg binding to platelets", "setting": "platelets [2]", "value": "blocked the binding of both PAC-1 and Fbg to platelets with equal potency"}]}, {"molecule": "HHLGGAKQAGDV", "values": [{"measurement": "block of cell attachment by soluble peptide to a monolayer presenting GRGDS", "setting": "αIIbβ3 CHO K1 cells [1]", "value": "blocked cell attachment"}]}, {"molecule": "cRGDFG (head to tail)", "values": [{"measurement": "effect on adhesion of αIIbβ3 CHO K1 cells to a monolayer presenting GRGDSC", "setting": "αIIbβ3 CHO K1 cells [4]; cRGDFG 300 µM", "value": "did not interfere with adhesion"}, {"measurement": "block of attachment of CHO K1 cells to a monolayer presenting GRGDSC", "setting": "CHO K1 cells", "value": "efficiently block the attachment"}, {"measurement": "affinity for αvβ3 relative to that for αIIbβ3", "setting": "αvβ3", "value": "approximately 1,400 fold"}]}, {"molecule": "Fbg: Human fibrinogen, plasma protein, adsorbed to hydrophobic monolayer as positive control (protein) chain 1: ADSGEGDFLAEGGGVRGPRVVERHQSACKDSDWPFCSDEDWNYKCPSGCRMKGLIDEVNQDFTNRINKLKNSLFEYQKNNKDSHSLTTNIMEILRGDFSSANNRDNTYNRVSEDLRSRIEVLKRKVIEKVQHIQLLQKNVRAQLVDMKRLEVDIDIKIRSCRGSCSRALAREVDLKDYEDQQKQLEQVIAKDLLPSRDRQHLPLIKMKPVPDLVPGNFKSQLQKVPPEWKALTDMPQMRMELERPGGNEITRGGSTSYGTGSETESPRNPSSAGSWNSGSSGPGSTGNRNPGSSGTGGTATWKPGSSGPGSTGSWNSGSSGTGSTGNQNPGSPRPGSTGTWNPGSSERGSAGHWTSESSVSGSTGQWHSESGSFRPDSPGSGNARPNNPDWGTFEEVSGNVSPGTRREYHTEKLVTSKGDKELRTGKEKVTSGSTTTTRRSCSKTVTKTVIGPDGHKEVTKEVVTSEDGSDCPEAMDLGTLSGIGTLDGFRHRHPDEAAFFDTASTGKTFPGFFSPMLGEFVSETESRGSESGIFTNTKESSSHHPGIAEFPSRGKSSSYSKQFTSSTSYNRGDSTFESKSYKMADEAGSEADHEGTHSTKRGHAKSRPVRGIHTSPLGKPSLSP chain 2: QGVNDNEEGFFSARGHRPLDKKREEAPSLRPAPPPISGGGYRARPAKAAATQKKVERKAPDAGGCLHADPDLGVLCPTGCQLQEALLQQERPIRNSVDELNNNVEAVSQTSSSSFQYMYLLKDLWQKRQKQVKDNENVVNEYSSELEKHQLYIDETVNSNIPTNLRVLRSILENLRSKIQKLESDVSAQMEYCRTPCTVSCNIPVVSGKECEEIIRKGGETSEMYLIQPDSSVKPYRVYCDMNTENGGWTVIQNRQDGSVDFGRKWDPYKQGFGNVATNTDGKNYCGLPGEYWLGNDKISQLTRMGPTELLIEMEDWKGDKVKAHYGGFTVQNEANKYQISVNKYRGTAGNALMDGASQLMGENRTMTIHNGMFFSTYDRDNDGWLTSDPRKQCSKEDGGGWWYNRCHAANPNGRYYWGGQYTWDMAKHGTDDGVVWMNWKGSWYSMRKMSMKIRPFFPQQ chain 3: YVATRDNCCILDERFGSYCPTTCGIADFLSTYQTKVDKDLQSLEDILHQVENKTSEVKQLIKAIQLTYNPDESSKPNMIDAATLKSRKMLEEIMKYEASILTHDSSIRYLQEIYNSNNQKIVNLKEKVAQLEAQCQEPCKDTVQIHDITGKDCQDIANKGAKQSGLYFIKPLKANQQFLVYCEIDGSGNGWTVFQKRLDGSVDFKKNWIQYKEGFGHLSPTGTTEFWLGNEKIHLISTQSAIPYALRVELEDWNGRTSTADYAMFKVGPEADKYRLTYAYFAGGDAGDAFDGFDFGDDPSDKFFTSHNGMQFSTWDNDNDKFEGNCAEQDGSGWWMNKCHAGHLNGVYYQGGTYSKASTPNGYDNGIIWATWKTRWYSMKKTTMKIIPFNRLTIGEGQQHHLGGAKQAGDV", "values": [{"measurement": "adhesion and spreading of αIIbβ3 CHO cells on adsorbed Fbg (positive control)", "setting": "αIIbβ3 CHO K1 cells [5]", "value": "adhered and spread"}]}]}
